The source of these data is paper PMC12122681 (Nature Communications, 2025).

The subject of one data set is fungal IPC synthase. To be noted: in words; cited from earlier work.
Data set [1] concerns the target His-tagged S. cerevisiae IPC synthase complex (Aur1-Kei1), wild type (S. cerevisiae) (UniProt P36107). In words: MST.
In data set [2] the target is the F158Y and A240C mutations (Aur1-Kei1 mutant complexes). Put plainly: MST.
Data set [3] has as its target His-tagged Aur1-Kei1 complex with Aur1 H157Y (S. cerevisiae) (UniProt P36107). Put plainly: MST.
The subject of data set [4] is unpurified membrane-embedded IPC synthase. To be noted: cited from earlier work.
A further data set deals with Aur1-Kei1 complex. Put plainly: Thermal shift assay. It is filed as binding, Saccharomyces cerevisiae. To be noted: 10 µM PI or 10 µM C6-ceramide, 1 h at 4 °C, 5% DMSO; compared to the control. The method in brief:
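nanoDSF on 0.1 mg/mL purified complex in 25 mM HEPES pH 7.5, 150 mM NaCl, 0.01% LMNG. Protein was held 1 h at 4 °C with final 10 µM PI or 10 µM C6-ceramide in 5% DMSO. Intrinsic fluorescence at 330 and 350 nm was read from 35 to 95 °C at […]. Tm was taken from the first-derivative peak of Em350/Em330, averaged over three measurements.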

The data set “cryo-EM structure” concerns the molecule itself. Put plainly: cryo-EM structure.
Data set [5] concerns the molecule itself. Put plainly: SEC + cross-linking + native gel or EMSA. (In general: A gel shift assay detects complexes by their altered migration in electrophoresis.)

Consider `C=C1/C=C(\C)[C@H](CC)CC(=O)[C@H](C)C(=O)[C@@](O)(CO)C/C(OC)=C/[C@@H](C)C1` [rustmicin], for which the “inhibition of fungal IPC synthase” value in the data set on fungal IPC synthase is recorded as “effective inhibitors of fungal IPC synthase”.

What is called Kd is the equilibrium constant for the complex coming apart. Higher therefore signals a looser complex. Molecule Aureobasidin A (peptide) returned a Kd in data set [1] of 57.7 nM. This molecule also had a fold weakening of the binding affinity against the WT complex in data set [2] of 1.5 to 2 fold. In addition, in data set [3], the fold reduction in binding affinity against the WT complex was 30 fold.

Turning to ceramide, the “kinetic value for ceramide” value in data set [4] is listed as 3 µM. The “effect on protein stability” value in the data set on Aur1-Kei1 complex is given as “did not enhance protein stability”.

On to `CCCCCCCCCC[C@H](C)[C@@H](O)[C@@H](C)/C=C(C)/C=C(\C)C(=O)[C@H](C)/C=C(\C)C(=O)O[C@H](CO)[C@@H](O)[C@H](O)C(=O)O` [khafrefungin], for which the “inhibition of fungal IPC synthase” value in the data set with fungal IPC synthase is “effective inhibitors of fungal IPC synthase”.

B1: S. cerevisiae Aur1, catalytic subunit of IPC synthase (enzyme)
chain: MANPFSRWFLSERPPNCHVADLETSLDPHQTLLKVQKYKPALSDWVHYIFLGSIMLFVFITNPAPWIFKILFYCFLGTLFIIPATSQFFFNALPILTWVALYFTSSYFPDDRRPPITVKVLPAVETILYGDNLSDILATSTNSFLDILAWLPYGLFHFGAPFVVAAILFVFGPPTVLQGYAFAFGYMNLFGVIMQNVFPAAPPWYKILYGLQSANYDMHGSPGGLARIDKLLGINMYTTAFSNSSVIFGAFPSLHSGCATMEALFFCYCFPKLKPLFIAYVCWLWWSTMYLTHHYFVDLMAGSVLSYVIFQYTKYTHLPIVDTSLFCRWSYTSIEKYDISKSDPLAADSNDIESVPLSNLELDFDLNMTDEPSVSPSLFDGSTSVSRSSATSITSLGVKRA
modifications: two major bands likely correspond to the glycosylated and non-glycosylated forms (sites not given)
A word on the stoichiometry N: it is the number of molecules, sites or subunits per partner or assembly. On to B1, for which the “stoichiometry N” value in the data set “cryo-EM structure” was found to be 2.

B2: S. cerevisiae IPC synthase complex (Aur1-Kei1 complex), wild type (complex)
chain 1: MANPFSRWFLSERPPNCHVADLETSLDPHQTLLKVQKYKPALSDWVHYIFLGSIMLFVFITNPAPWIFKILFYCFLGTLFIIPATSQFFFNALPILTWVALYFTSSYFPDDRRPPITVKVLPAVETILYGDNLSDILATSTNSFLDILAWLPYGLFHFGAPFVVAAILFVFGPPTVLQGYAFAFGYMNLFGVIMQNVFPAAPPWYKILYGLQSANYDMHGSPGGLARIDKLLGINMYTTAFSNSSVIFGAFPSLHSGCATMEALFFCYCFPKLKPLFIAYVCWLWWSTMYLTHHYFVDLMAGSVLSYVIFQYTKYTHLPIVDTSLFCRWSYTSIEKYDISKSDPLAADSNDIESVPLSNLELDFDLNMTDEPSVSPSLFDGSTSVSRSSATSITSLGVKRA
chain 2: MRSSLLTLPKSFLGFMPLYLAVEIVLGISILNKCSGAYGILALFTGHPLDFMQWIAYLWSVFTLIVFSQGLYLIHKPNLLVFSQICVLYTIDTISTCFFTLWFTTQWFTLEDTANIDGNNALQSNPISTGKLTERGIDISKQSATESYEYTMTILITLVSLIFRFYFNFILASFVQELLHHPKYLVDRDDVEQNLKNKPIWKRLWAKSQKGCYKLCKNLLE
modifications: two major bands likely correspond to the glycosylated and non-glycosylated forms (sites not given)
Regarding B2, the “stoichiometry N” value in data set [5] came out at 2.
